Calls of active or inactive are those of the source. The calls are words filed in the database; no cut-off is given here.

The test system of data set [1] is HCT-116. The data set can be described thus: In vivo inhibition of HDAC in tumor of human HCT116 cells xenografted nu/nu mouse assessed as increase in histone hyperacetylation at 10 mg/kg, ip after 4 to 12 hrs by immunoblotting method. Format: functional, organism-based. Also on record: dose 10 mg/kg. Summed up:
(§1)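 Mice bearing HCT116 xenografts were dosed intraperitoneally at 10 or 50 mg/kg, or orally at 50 mg/kg. Tumors were excised at 4, 12 and 24 h. Histone hyperacetylation in the tumors was assessed by immunoblot, n = 2.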
For orientation: Xenograft models place foreign cells or tissue in a host animal.

The subject of data set [2] is HCT-116. Nature of the data set: In vivo inhibition of HDAC in tumor of human HCT116 cells xenografted nu/nu mouse assessed as increase in histone hyperacetylation at 50 mg/kg, ip after 4 to 24 hrs by immunoblotting method. Format: functional, organism-based. Also on record: dose 50 mg/kg. Summed up: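 HCT116 xenograft mice were dosed intraperitoneally at 10 or 50 mg/kg. Tumors were excised after 4, 12 and 24 h, n = 2. Histone hyperacetylation in tumor tissue was assessed by immunoblotting.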

Data set [3] has as its system HCT-116. Nature of the data set: In vivo inhibition of HDAC in tumor of human HCT116 cells xenografted nu/nu mouse assessed as increase in histone hyperacetylation at 50 mg/kg, ip after 12 hrs by immunoblotting method. Format: functional, organism-based. Set-up: dose 50 mg/kg. In a few lines: as §1
Data set [4] is described as follows: Drug metabolism in human HCT116 cells protein lysate solution assessed as largazole thiol formation at 25 ug/mL after 1 hr by HPLC-MS method. Format: ADME, cell-based. Conditions: hct-116, 1 h.
Data set [5] relates to HCT-116. Nature of the data set: In vivo inhibition of HDAC in tumor of human HCT116 cells xenografted nu/nu mouse assessed as increase in histone hyperacetylation at 50 mg/kg, po after 4 to 12 hrs by immunoblotting method. Set-up: dose 50 mg/kg. Format: functional, organism-based. Summed up: as §1
Another data set relates to Serum. The data set can be described thus: Drug metabolism in mouse serum assessed as largazole thiol formation after 0.25 to 1440 mins by HPLC-MS method. Format: ADME, cell-free.
A short description of data set [6]: Drug metabolism in tumor of human HCT116 cells xenografted nu/nu mouse assessed as time for maximum largazole thiol level at 10 mg/kg, ip by HPLC-MS method. Format: ADME, organism-based, Neoplasm, HCT-116. Set-up: dose 10 mg/kg, route intraperitoneal. Conditions: in vivo.
A short description of data set [7]: Drug metabolism in tumor of human HCT116 cells xenografted nu/nu mouse assessed as time for maximum largazole thiol level at 50 mg/kg, ip by HPLC-MS method. Format: ADME, organism-based, Neoplasm, HCT-116. Set-up: dose 50 mg/kg, route intraperitoneal. To be noted: in vivo.

A word on the Tmax: it is the time at which the peak concentration occurs. In the case of `CC(C)[C@@H]1NC(=O)[C@]2(C)CSC(=N2)c2csc(n2)CNC(=O)C[C@@H](/C=C/CCSSCC/C=C/[C@@H]2CC(=O)NCc3nc(cs3)C3=N[C@@](C)(CS3)C(=O)N[C@@H](C(C)C)C(=O)O2)OC1=O`, the inhibition result with HCT-116 [1] and in the data set on HCT-116 [2] was “Active” throughout. Further, the inhibition result in the data set with HCT-116 [3] and with HCT-116 [5] was “inactive” throughout. Besides, the figures for the Drug metabolism result (in data set [4]; in the data set on Serum) were “metabolite_detected” and “metabolite_notdetected”, respectively. Also, the Tmax in data set [6] and in data set [7] was 4 h each time.
